From ChEMBL document CHEMBL4354813, “Design, Synthesis, and Pharmacological Evaluation of Potent Positive Allosteric Modulators of the Glucagon-like Peptide-1 Receptor (GLP-1R)” (J Med Chem, 2020)
Calls of active or inactive are those of the source. The rule behind the calls is not given here.

Key:
[1] = target: T1, Glucagon-like peptide 1 receptor (Homo sapiens, UniProt P43220); assay: Positive allosteric modulator activity at human GLP-1R expressed in PSC-HEK293 cells assessed as potentiation of cAMP accumulation incubated for 30 mins by HTRF cAMP assay
T1 sequence (P43220 whole entry): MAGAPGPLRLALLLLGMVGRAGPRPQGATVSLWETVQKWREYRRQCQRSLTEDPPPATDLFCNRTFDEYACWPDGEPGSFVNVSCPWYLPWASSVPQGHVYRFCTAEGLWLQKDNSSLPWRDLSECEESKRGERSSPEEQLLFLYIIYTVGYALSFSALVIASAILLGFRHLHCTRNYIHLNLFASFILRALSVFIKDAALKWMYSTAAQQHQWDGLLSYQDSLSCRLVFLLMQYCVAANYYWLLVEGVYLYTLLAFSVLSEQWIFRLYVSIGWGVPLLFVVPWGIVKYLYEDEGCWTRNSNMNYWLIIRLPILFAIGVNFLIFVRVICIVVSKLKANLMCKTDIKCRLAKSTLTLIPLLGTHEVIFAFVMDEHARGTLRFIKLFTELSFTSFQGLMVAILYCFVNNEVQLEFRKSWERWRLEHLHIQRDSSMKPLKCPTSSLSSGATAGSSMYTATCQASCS

[2] = target: Vasoactive intestinal polypeptide receptor 2 (Homo sapiens) (UniProt P41587); assay: Activity at human VIPR expressed in PSC-HEK293 cells incubated for 30 mins by HTRF cAMP assay
Vasoactive intestinal polypeptide receptor 2 (Homo sapiens), sequence (P41587 whole entry, looked up): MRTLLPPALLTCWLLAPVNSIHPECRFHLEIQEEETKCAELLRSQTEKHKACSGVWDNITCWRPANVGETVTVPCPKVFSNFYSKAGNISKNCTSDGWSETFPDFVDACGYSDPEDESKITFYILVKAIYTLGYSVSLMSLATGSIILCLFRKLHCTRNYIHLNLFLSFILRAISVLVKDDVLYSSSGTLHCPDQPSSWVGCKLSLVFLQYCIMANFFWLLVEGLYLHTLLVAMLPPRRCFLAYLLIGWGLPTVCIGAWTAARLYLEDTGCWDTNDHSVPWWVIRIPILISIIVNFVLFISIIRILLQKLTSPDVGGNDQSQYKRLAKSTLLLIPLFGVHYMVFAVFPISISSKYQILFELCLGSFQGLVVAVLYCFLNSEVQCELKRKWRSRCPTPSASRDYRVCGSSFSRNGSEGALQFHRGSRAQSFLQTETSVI

[3] = target: T2, Glucagon-like peptide 1 receptor (Mus musculus) (UniProt O35659); assay: Inhibition of 15 mM glucose-mediated increase in intracellular Ca2+ level in mouse MIN6-c4 cells at 0.12 to 30 uM by FLIPR assay relative to control; assay type: functional, cell-based
T2 sequence (whole entry): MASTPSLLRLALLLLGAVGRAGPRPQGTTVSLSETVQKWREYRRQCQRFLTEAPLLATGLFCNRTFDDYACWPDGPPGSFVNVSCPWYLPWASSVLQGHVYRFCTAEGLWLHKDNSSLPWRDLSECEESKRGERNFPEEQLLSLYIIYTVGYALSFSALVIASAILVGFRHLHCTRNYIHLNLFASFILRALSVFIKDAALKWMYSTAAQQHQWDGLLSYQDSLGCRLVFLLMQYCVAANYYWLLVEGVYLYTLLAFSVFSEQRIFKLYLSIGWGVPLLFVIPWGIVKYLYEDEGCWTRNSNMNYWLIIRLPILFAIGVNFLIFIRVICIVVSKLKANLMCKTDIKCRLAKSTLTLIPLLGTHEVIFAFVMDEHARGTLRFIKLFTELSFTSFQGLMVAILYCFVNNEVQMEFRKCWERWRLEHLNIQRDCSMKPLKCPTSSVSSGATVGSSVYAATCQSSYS

[4] = target: T1, Glucagon-like peptide 1 receptor; assay: Positive allosteric modulator activity at GLP-1R in human 1.1B4 cells in presence of EC20 level of GLP1(9-36)NH2 incubated for 30 mins by HTRF cAMP assay; assay type: functional, cell-based; settings: read-out: EC50
Procedure, shortened: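 Human pancreatic β-cell line 1.1B4, 20,000 cells/well cultured overnight, washed twice; compound concentration-response with fixed 10 nM GLP1(9-36)NH2, 30 min. cAMP by HTRF 665/620 ratio, normalised to buffer (1x HBSS, 0.1% BSA, 1 mM IBMX; 0%) and GLP-1(7-36)NH2 (100%); 4-parameter logistic fit.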

Mus musculus = assay: Suppression of blood glucose concentration in GLP1(9-36)NH2-treated ob/ob C57Bl/6J mouse model of T2DM at 30 mg/kg, po dosed 1 hrs before test and treated with 60 mg/kg, po OATP/MRP2 inhibitor rifampicin 2.5 hrs prior to oral glucose-tolerance test; assay type: functional, organism-based
Procedure, shortened: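 Male ob/ob mice aged 10–11 weeks, n=7, randomised on blood glucose and fasted overnight. Rifampicin 60 mg/kg p.o. 2.5 h before the oGTT, compound 30 mg/kg p.o. 1 h before, GLP1(9-36)NH2 i.p. 15 min before, each given as indicated. Glucose 2 g/kg orally. Tail-vein glucose by glucometer at 0, 15, 30, 60 and 90 min.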

[5] = Lipophilicity, logD of the compound at pH 7.4 at 25 degC; assay type: physicochemical; settings: buffer
[6] = target: T3, Solute carrier organic anion transporter family member 1B3 (Homo sapiens, UniProt Q9NPD5); assay: Substrate activity at human OATP1B3 expressed in HEK293 cells assessed as increase in compound uptake at 1 uM LC-MS/MS analysis; assay type: ADME, cell-based; settings: hek293, 1 µM, TDE = time-dependent effect
T3 sequence (Q9NPD5 whole entry): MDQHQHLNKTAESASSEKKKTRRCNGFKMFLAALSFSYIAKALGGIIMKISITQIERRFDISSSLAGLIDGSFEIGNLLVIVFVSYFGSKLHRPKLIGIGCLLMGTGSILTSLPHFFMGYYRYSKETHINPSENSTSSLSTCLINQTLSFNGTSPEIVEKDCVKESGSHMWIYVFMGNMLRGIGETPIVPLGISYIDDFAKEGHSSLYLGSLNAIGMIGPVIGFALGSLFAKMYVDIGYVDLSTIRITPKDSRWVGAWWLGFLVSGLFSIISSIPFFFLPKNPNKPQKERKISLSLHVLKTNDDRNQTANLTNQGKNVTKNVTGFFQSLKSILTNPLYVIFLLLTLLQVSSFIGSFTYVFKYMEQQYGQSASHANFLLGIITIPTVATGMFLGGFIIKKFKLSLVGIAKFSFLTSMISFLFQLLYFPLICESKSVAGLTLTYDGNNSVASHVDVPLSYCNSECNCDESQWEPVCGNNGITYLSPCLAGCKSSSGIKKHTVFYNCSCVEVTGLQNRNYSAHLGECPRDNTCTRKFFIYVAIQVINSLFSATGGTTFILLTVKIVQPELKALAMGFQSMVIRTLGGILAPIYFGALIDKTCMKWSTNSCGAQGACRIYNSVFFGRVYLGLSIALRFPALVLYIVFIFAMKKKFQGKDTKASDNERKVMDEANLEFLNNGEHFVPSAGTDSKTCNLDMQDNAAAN
Procedure, shortened: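 HEK-TR cells overexpressing hOATP1B1 or hOATP1B3, run in parallel with control HEK-TR cells, seeded at 1 x 10⁵ cells/well one day before. Time-dependent uptake of 1 μM compound in HBSS at 37 °C, quadruplicates. Uptake stopped with ice-cold buffer, cells washed, lysed and quantified by LC-MS/MS. Uptake ratio calculated against the control cells.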

[7] = Volume of distribution at steady state in Wistar rat at 3 mg/kg, iv administered as single dose measured up to 24 hrs ESI-LC/MS-MS analysis; settings: in vivo
[8] = Apparent permeability from apical and basolateral in human Caco2/TC7 cells at apical pH 6.5 with 0.5% BSA and basolateral pH 7.4 with 5% BSA at 20 uM incubated for 2 hrs by LC-MS/MS analysis; settings: caco2/tc7, pH 6.5 apical, pH 7.4 basolateral
[9] = Efflux ratio in human Caco2/TC7 cells at pH 7.4 in presence of 0.5% BSA; assay type: ADME, cell-based; settings: Caco-2, pH 7.4
Procedure, shortened: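 Efflux in Caco-2/TC7 cells under isocratic conditions, pH 7.4 and 0.5% BSA in both compartments, compound 2 µM, with and without cyclosporine A as efflux inhibitor; LC-MS/MS analysis.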

[10] = Clearance in Wistar rat at 3 mg/kg, iv administered as single dose treated 2 hrs after dosing with 40 mg/kg, po OATP/MRP2 inhibitor rifampicin and measured up to 24 hrs ESI-LC/MS-MS analysis; assay type: ADME, organism-based; settings: in vivo
Procedure, shortened: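 Male Wistar rats (n=3 per route) pretreated orally with rifampicin 40 mg/kg (0.6% methylcellulose, 0.5% Tween 80 in water) 2 h before compound, given 3 mg/kg i.v. in Glycoferol/Cremophor-water solution or 10 mg/kg p.o. wet-milled suspension. Plasma sampled up to 24 h; ESI-LC/MS-MS after acetonitrile precipitation (LOQ 1 ng/mL); noncompartmental analysis.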

| Activity [1] | Activity [2] | inhibition [3] | EC50 [4] [nM] | logD [5] | Activity [6] | Vdss [7] [L/kg] | Papp [8] [×10⁻⁷ cm/s] | efflux ratio [9] | clearance [10] [mL/min/kg] | Compound | Activity (Mus musculus) |
| --- | --- | --- | --- | --- | --- | --- | --- | --- | --- | --- | --- |
| inactive | inactive | Active | 40 | – | – | – | – | – | – | CC(O)CCN1C[C@H]2c3c(c4ccccc4n3C(=O)OC(C)(C)C)C[C@@H](C1=O)N2C(=O)CC1CCC(F)(F)CC1 (stereo not given in full) | – |
| inactive | inactive | inactive | 130 | 1.7 | Tde | 2.29 | 32 | 247 | 19.2 | CC(C)(C)OC(=O)n1c2c(c3ccccc31)C[C@H]1C(=O)N3C[C@@H](CC(=O)O)C[C@H]3[C@@H]2N1C(=O)CC1CCC(F)(F)CC1 | Active |
